Assay results as given in the array DNA melting data of Ke et al. (doi:10.1101/2024.01.08.574731).

What was measured:
[1] = melting temperature; fluorescence melt of hairpins on a sequencing array, two-state fit, raised by 9.35 °C to match UV melts; conditions: sodium 0.088 M
Procedure, shortened: (§1)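 With Cy3 and quencher oligos annealed, library hairpins on a sequenced MiSeq flow cell were imaged for Cy3 fluorescence in 50 mM Na-HEPES pH 8.0, 25 mM NaCl, in 2.5 °C steps up to 60 °C. Melting temperature and folding enthalpy were derived from bootstrapped two-state fits of signals normalised to pre-quench Cy3 and to control constructs. Four replicates were combined by inverse variance, with fitted temperatures raised by 9.35 °C to match UV melts.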

[2] = folding enthalpy; higher = less favourable; fluorescence melt of hairpins on a sequencing array, two-state fit; conditions: sodium 0.088 M
Procedure, shortened: as §1

Sequence	Tm [1] [°C]	folding enthalpy [2] [kcal/mol]
GCCAGTTCGAAAGAAGGC (((..(((....))))))	37.1	-20.2
GTCAGGGGAAACCCTGGC (.(((((....))))).)	53.6	-27.7
GTAGGTGGAAACGTCTAC ((((..(....)..))))	28.8	-16.8
GGAGTTCGAAAGAATTCC (((.(((....))).)))	48.6	-39.8
GCAGGCGAAAGCCTCTGC ((((((....)))..)))	46.7	-12
GGGCGACGAAAGTCACCC (((.(((....))).)))	61.8	-43.3
GCAAAAACGAAAGTTTGC (((..(((....))))))	43.2	-26
GATCGCAAACGCGATC ((((((....))))))	64.8	-42.1
GCACTCGAAAGAGGCTGC ((((((....)))..)))	53	-19.6
GCCTTCGAAAGAAGAGGC ((((((....)))..)))	46	-23.4
GACGTGAAAACGTC (((((....)))))	61.8	-32.7
GTTTCGACGAAAGTCAAC (((..(((....))))))	22.9	-9.58
GATCCAGGCCTGGATC ((((((....))))))	60	-54.9
GAACCACGAAAGTGCTTC (((.(((....))).)))	32.3	-17.1
GTCGACGAAAGTCCGGAC ((((((....)))..)))	37	-18.1
GTGCTGCGAAAGCATCAC (((.(((....))).)))	52	-31.9
GACTTGGGAAACTAAGTC (((((.(....).)))))	42.5	-28.2
GAGTCCGAAAGGAGGCTC ((((((....)))..)))	47.4	-20.7
GAAATCCGAAAGGACTTC (((.(((....))).)))	37.6	-29.8
GGAGGGGGAAACCCCTCC (((((((....)))))))	69.3	-32
GCTAGACCGAAAGGTAGC (((..(((....))))))	44.1	-19.2
CCATTGAAAAATGG (((((....)))))	41.6	-22.2
GGGCATCGAAAGATCCCC (((.(((....))).)))	48.9	-19.4

Sequence	Tm [1] [°C]	folding enthalpy [2] [kcal/mol]
GGTTACGAAAGTATGACC ((((((....)))..)))	30.4	-15.1
GTTGGTGGAAACACCAGC (.(((((....))))).)	50.6	-21.5
GTGTCTCGAAAGAGTCAC (((.(((....))).)))	49.4	-39.3
GTCTCACGAAAGTGTGAC (((.(((....))).)))	53.8	-43.4
GGTATCGAAAGATTAACC ((((((....)))..)))	30.3	-17
GATCCAGCATTGGATC ((((((....))))))	56	-44.4
GCTGAGGGAAACTTCGGC ((.((.(....).)).))	33.8	-29
GACTGGGGAAACCCAATC ((.((((....)))).))	31.7	-14.6
GCGCACGAAAGTGACCGC ((((((....)))..)))	48.4	-21.9
GCGGTACTCCGC ((((....))))	64.1	-23.3
GATCGCCGAAAGGCATC (((.(((....))))))	37.6	-9.53
GCGACGCGAAAGCGCAGC ((..(((....)))..))	58.9	-15.5
GTGCCTGGAAACAGGTAC ((.((((....)))).))	53.6	-32.7
GGAAAGGGAAACCTTTTC (.(((((....))))).)	37.6	-24.3
GTTACCGAAAGGTCGAAC ((((((....)))..)))	28.2	-9.83
GATCCCCCGCGGGATC ((((((....))))))	57.2	-34.2
GCTCGCGGAAACGTGGGC ((.(.((....)).).))	50.2	-34
GGCAGCGGAAACGTTGCC ((((.((....)).))))	61.2	-40.4
GATCCCCATAGGGATC ((((((....))))))	62.8	-41.1
GCCTTCCGAAAGGAGGC (((.(((....))))))	59.4	-29.8
CGCCTGCGGAAACGCGCG (((..(((....))))))	42.1	-16.9
GATCTTCGACAAGATC ((((((....))))))	38.6	-26.7
GCTGTGGGAAACCGTAGC (((..((....))..)))	34.4	-18.5

Sequence	Tm [1] [°C]	folding enthalpy [2] [kcal/mol]
GGACGTGGAAACACGCCC ((.((((....)))).))	53	-35.7
GGCATAGGAAACTATACC ((.((((....)))).))	31.2	-18.6
GCTCTAGCGAAAGCTAGC (((..(((....))))))	38.3	-5.88
GGCGGAGGAAACTCCACC ((.((((....)))).))	48.9	-33.6
GGCGTCGGAAACGACGTC (.(((((....))))).)	66.2	-23.4
GGGAGCGGAAACACCCCC (((.(.(....).).)))	28.2	-16
GACACAGGAAACTGTGTC (((((((....)))))))	62.5	-47.9
GGGCCGGGAAACTGGCCC (((((.(....).)))))	68.9	-31.9
GGGCGTGGAAACATGCCC ((((.((....)).))))	63.1	-42.9
GATAAGGGAAACCTTGTC ((.((((....)))).))	37.9	-20.7
GAGTAGACGAAAGTCCTC (((..(((....))))))	32.8	-14.1
GATCATTGAAATGATC ((((((....))))))	46	-36.8
GCGGATGGCCGC ((((....))))	54.6	-21
GAGCGGGGAAACCCACTC (((.(((....))).)))	46.2	-28.4
GATCAGCGACTGATC ((((((...))))))	46.8	-33.1
GAGTAGCCGAAAGGCCTC (((..(((....))))))	38.4	-10.7
GTCGCTACGAAAGTAGAC (((..(((....))))))	33.3	-14.6
GCGTCTGGAAACGGATGC ((.((.(....).)).))	44.4	-35.5
GCTCGCGAAAGCGTAGC ((((((....))).)))	61.9	-19
GCGATCGAAAGATAGCGC ((((((....)))..)))	55.5	-30.8
GTATCCGAAAGGAGGTAC ((((((....)))..)))	28.5	-10.3
GTTACACCGAAAGGTAAC (((..(((....))))))	31.8	-15.8
GGTGTGCGAAAGCATACC (((.(((....))).)))	63.6	-38.4

Sequence	Tm [1] [°C]	folding enthalpy [2] [kcal/mol]
GGACATCGAAAGATATCC (((.(((....))).)))	38	-29.8
GGATTTCGAAAGAAGTCC (((.(((....))).)))	49.3	-36.2
GGCAAAGGAAACTTCGCC (((.(((....))).)))	41	-29.7
GGCTGAGGAAACTTAGCC ((((.((....)).))))	50.2	-36.3
GTGGAGCGAAAGCTACAC (((.(((....))).)))	68.2	-30.8
GGAGAGCGAAAGCTTCC (((.(((....))))))	44.5	-18.2
GATAATGGAAACATTGTC ((.((((....)))).))	36.2	-31.2
GATCGTAGTCACGATC ((((((....))))))	54.1	-36.1
GTTTTCCCGAAAGGGAAC (((..(((....))))))	36.5	-10.7
CGAAACGGAAACGTCTCG (((.(((....))).)))	39	-27.3
GCGTCTACACGC ((((....))))	51.4	-25.9
AAAGCGAAAGCTTT (((((....)))))	63.4	-15.5
GTTGGGGGAAACTCCAAC (((((.(....).)))))	50.4	-41.2
GCTTGAGGAAACTTGAGC (((..((....))..)))	33.8	-16.7
GCTTTCCGAAAGGAAGC (((.(((....))))))	52.3	-21.1
GATCAATAATTTGATC ((((((....))))))	43.2	-34.8
GTATAACGAAAGTTTAC (((.(((....))))))	30.4	-16.8
GAATGGAAACATTC (((((....)))))	40.6	-24.9
GCCCACGGAAACGCGGGC ((((.((....)).))))	62.3	-47.5
GTATTCGAAAGAATTTAC ((((((....)))..)))	27.5	-12.2
TCCATGAAAATGGA (((((....)))))	42.2	-17.1
GATCCCCAACGGGATC ((((((....))))))	57.2	-29.7
GAAACCGAAAGGTTTTTC ((((((....)))..)))	48.8	-15.6
